Results pooled from the literature.
Compare with care: the assays were run in different laboratories.
CDK4: Cyclin-dependent kinase 4 (CDK4, Homo sapiens, UniProt P11802)
CDK4 with cyclin D3: Cyclin-dependent kinase 4, with cyclin D3 (CDK4, Homo sapiens, UniProt P11802)
CDK4 with cyclin D1: Cyclin-dependent kinase 4, with cyclin D1 (CDK4, Homo sapiens, UniProt P11802)

SMILES	target	effect on	action	method	tested at	endpoint	result
CS(=O)(=O)NCC[C@H](NC(=O)c1cncc2c1cnn2-c1ccc(F)cc1)c1ccnc(S(C)(=O)=O)c1	CDK4	cell-free assay	–	competition with immobilised ligand	1 µM	remaining binding	100%
C[C@@H]1CCN(C(=O)CC#N)C[C@@H]1N(C)c1ncnc2[nH]ccc12	CDK4 with cyclin D3	cell-free assay	inhibitor	–	0.5 µM	remaining signal	99.9%
Nc1ncnc2occ(-c3ccc(NC(=O)Nc4cc(C(F)(F)F)ccc4F)cc3)c12	CDK4	cell-free assay	inhibitor	–	20 µM	remaining signal	29%
O=C(c1ccc(Br)cc1)[C@H]1Cc2c(cc([N+](=O)[O-])cc2[N+](=O)[O-])[C@@H](O)[C@@]12C(=O)Nc1ccccc12	CDK4	cell-free assay	inhibitor	TR-FRET	1 µM	inhibition	29.5%
CO[C@@H](C)c1c(Nc2ccc([C@H](N(C)C(=O)C3CCS(=O)(=O)CC3)C(F)(F)F)cc2)cnc2cc(Cl)nn12	CDK4 with cyclin D1	cell-free assay	–	competition with immobilised ligand	1 µM	remaining binding	100%
COc1cc2c(cc1OC)-c1[nH]nc(Nc3cccc(F)c3)c1C2	CDK4 with cyclin D1	cell-free assay	–	–	0.5 µM	remaining signal	93.9%
O=C(Nc1cnn(-c2csc(C(=O)NC3COC3)c2)c1)Nc1c(F)cccc1Cl	CDK4 with cyclin D3	enzyme activity	inhibitor	–	5 µM	remaining activity	79.4%
CN1CCN(c2cnc3c(C4CCN(C(=O)c5ccc(OC(F)(F)F)cc5N)CC4)ncnc3c2)CC1	CDK4	cell-free assay	–	competition with immobilised ligand	1 µM	remaining binding	100%
CN(C)c1nccc(-c2cnc3ncccn23)n1	CDK4	binding	–	–	1 µM	remaining binding	71%
N#CCCc1ccc2c(c1)-c1[nH]c3ccc([N+](=O)[O-])cc3c1CC(=O)N2	CDK4 with cyclin D1	cell-free assay	–	–	0.5 µM	remaining signal	11.8%
O=C(NCc1ncc(C(F)(F)F)cc1Cl)c1ccc2c(c1)C1(CCS(=O)(=O)CC1)[C@H](C1CC1)N2S(=O)(=O)c1ccc(F)cc1	CDK4 with cyclin D3	cell-free assay	–	competition with immobilised ligand	1 µM	remaining binding	88%
C[C@H]1CCN(c2nccc(-c3cnn4ncccc34)n2)C1	CDK4 with cyclin D1	binding	–	–	1 µM	remaining binding	80%
COc1cc(Cl)c(C(=O)N[C@@H](CN[C@H]2CC[C@@H](N)CC2)Cc2ccc(C#N)cc2)cc1-c1ccc(CN[C@H](C)c2ccc(C)cc2)o1	CDK4 with cyclin D3	enzyme activity	inhibitor	–	1 µM	remaining activity	103%
O=C(c1ccc(F)cc1)[C@H]1Cc2c(cc([N+](=O)[O-])cc2[N+](=O)[O-])[C@H](O)[C@]12C(=O)Nc1ccccc12	CDK4	cell-free assay	inhibitor	TR-FRET	1 µM	inhibition	23.2%
CNC(=O)Nc1ccc2c(c1)[C@@]1(CC2)OC(=O)N(CC(=O)N(Cc2ccc(F)cc2)[C@@H](C)C(F)(F)F)C1=O	CDK4	cell-free assay	–	competition with immobilised ligand	1 µM	remaining binding	73%
O=C1Nc2ccc(Cl)cc2C1=Cc1cc(Cl)c(O)c(Cl)c1	CDK4 with cyclin D3	cell-free assay	–	–	0.5 µM	remaining signal	94.8%
COc1ccnn2ncc(-c3ccnc(N(C)C)n3)c12	CDK4 with cyclin D3	binding	–	–	1 µM	remaining binding	69%
CC(C)(O)[C@H]1CC[C@H](Nc2ccc3ncc(-c4cccc(C(F)(F)F)c4)n3n2)CC1	CDK4 with cyclin D1	enzyme activity	inhibitor	–	1 µM	remaining activity	90.5%
CNC(=O)Nc1ccc2c(c1)CC[C@@]21OC(=O)N(CC(=O)N(Cc2ccc(F)cc2)[C@@H](C)C(F)(F)F)C1=O	CDK4 with cyclin D3	cell-free assay	–	competition with immobilised ligand	1 µM	remaining binding	79%
